Test results taken from paper PMC6904836 (International Journal for Parasitology: Drugs and Drug …, 2019).
Several values for one entry are separate records, joined by “and”; a condition that tells them apart may be missing. Equal values may be shown once. Each block holds one compound with its values, some of them ahead of it.

What was measured:
[1] = system: L. major (MHOM/IL/SU73/WR779); experiment: Luciferase amastigote macrophage assay in RAW 264.7; type: cell-based; details: Leishmania major, RAW264.7, 96 h, read-out: EC50 L. major
Summary of the method: (§1)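 RAW 264.7 macrophages (10,000/well) were incubated 24 h at 37 °C/5% CO2, then infected with luciferase-transfected promastigotes in DMEM + 10% HiFBS. Promastigotes were maintained in Schneider's + 20% HiFBS at 22 °C. Compounds (DMSO stock 11.5 mM) ran from 10 μg/ml in 1:2 dilutions, 0.2% DMSO final, for 96 h at 37 °C. D-luciferin was added at 150 μg/mL final for 30 min before the luminescence read. Amphotericin B control was run in octuplicate.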

[2] = system: L. guyanensis (MHOM/GY/06/PAB-3985-WR-2853/A Chan); experiment: as above; type: cell-based; details: Leishmania guyanensis, RAW264.7, 96 h, read-out: EC50 L. guyanensis
Summary of the method: as §1

[3] = system: L. tropica (MHOM/SU/74/K-27 WR-2995); experiment: Luciferase amastigote macrophage assay in RAW 264.7; type: cell-based; details: Leishmania tropica, RAW264.7, 96 h, read-out: EC50 L. tropica
[4] = system: L. major (NIH173 (MHOM/IR/-/173)); experiment: Lesion cure model, BALB/c mice infected with luciferase-expressing L. major; type: in vivo; details: BID; for bioluminescence signal (parasite load) at the infection site: vs vehicle control
[5] = system: L. major (MHOM/SA/85/JISH118); experiment: L. major - BALB/c mouse model of CL; type: in vivo, BALB/c mice; details: for % reduction Lesion size / % reduction Parasite load: n = 5
in vitro = details: human
[6] = pH7.4; ref DNDi unpublished data; cited from earlier work
[7] = 50 mg/kg/day, compared to the untreated control
[8] = study 1, 50 mg/kg PO, 5 days, day 11 post end of treatment
[9] = study 2, 50 mg/kg PO, 10 days, day 11 post end of treatment
[10] = study 2, 50 mg/kg PO, 10 days, day 80

EC50 [1]: 30 nM
EC50 [2]: 30 nM
EC50 [3]: 10 nM
Compound: C[C@@H]1[C@H](O)[C@@H](C)/C=C/C=C/C=C/C=C/C=C/C=C/C=C/[C@H](O[C@@H]2O[C@H](C)[C@@H](O)[C@H](N)[C@@H]2O)C[C@@H]2O[C@](O)(C[C@@H](O)C[C@@H](O)[C@H](O)CC[C@@H](O)C[C@@H](O)CC(=O)O[C@H]1C)C[C@H](O)[C@H]2C(=O)O [Amphotericin B, amphotericin B deoxycholate, reference compound]

EC50 [1]: 340 nM
EC50 [2]: 850 nM
Compound: O=[N+]([O-])c1cn2c(n1)O[C@@H](COc1ccc(-c3ccc(F)cc3)nc1)CC2 [DNDI-0690]
lesion size reduction vs respective vehicle control ([4]; study 1, 25 mg/kg PO, 10 days, day 11 post end of treatment): 89.8%
bioluminescence signal (parasite load) at the infection site ([4]; study 1, 25 mg/kg PO, 10 days): significantly reduce

EC50 [1]: 70 nM
EC50 [2]: 50 nM
EC50 [3]: 240 nM
EC50 (in vitro): 181000 nM
Compound: Cc1c(C(=O)Nc2ccc3c(c2)B(O)OC3)nnn1-c1ccccn1 [DNDI-6148]
lesion size reduction [5, 7]: no visible nodule
reduction of the parasite load as measured by qPCR [5, 7]: ~2 log-fold
% reduction Lesion size ([5]; Oral, 12.5 mg/kg, BID, 10 days): 66.7%
% reduction Parasite load ([5]; Oral, 12.5 mg/kg, BID, 10 days, qPCR day 11): 92.35%
% reduction Lesion size ([5]; Oral, 25 mg/kg, BID, 10 days): 85.4%
% reduction Parasite load ([5]; Oral, 25 mg/kg, BID, 10 days, qPCR day 11): 98.49%
% reduction Lesion size ([5]; Oral, 50 mg/kg, BID, 5 days): 43.2%
% reduction Parasite load ([5]; Oral, 50 mg/kg, BID, 5 days, qPCR): 100.00%
% reduction Lesion size ([5]; Oral, 50 mg/kg, BID, 10 days): 100.0% and 75.7% and 91.9%
% reduction Parasite load ([5]; Oral, 50 mg/kg, BID, 10 days, qPCR day 11, 50 mg/kg): 99.56% and 100.00% and 98.41%
% reduction Lesion size ([5]; Oral, 50 mg/kg, QD, 10 days): 100.0%
% reduction Parasite load ([5]; Oral, 50 mg/kg, QD, 10 days, qPCR day 11): 97.73%
% reduction Parasite load ([5]; Topical, Sat sol in PG-EtOH (1:1), 50 μl BID, 10 days, qPCR day 11): 71.49% and 99.68%
lesion size reduction vs respective vehicle control [4, 8]: 93.2%
mice clear of any detectable infection [4, 8]: 1/5
bioluminescence signal (parasite load) at the infection site ([4]; study 1, 50 mg/kg PO, 5 days): significantly reduce
mice cured (no visible lesion), no detectable parasite load by bioluminescence [4, 9]: 3/6
overall lesion size reduction compared to the average VC lesion size [4, 9]: 99.3%
mice cured, no detectable parasite load ([4]; study 2, 50 mg/kg PO, 10 days, day 18 post end of treatment): 6/6
mice that had developed papules ([4]; study 2, 50 mg/kg PO, 10 days, day 61 post end of treatment): 0/5
mice that had developed papules ([4]; study 2, 50 mg/kg PO, 10 days, day 74 post end of treatment): 1/5
average lesion size [4, 10]: 1.98 mm^2
mice that had developed lesions [4, 10]: 1/5
distribution coefficient (log D), DNDi data [6]: 1.92

EC50 [1]: 30 nM
EC50 [2]: 380 nM
EC50 [3]: 1200 nM
EC50 (in vitro): > 200000 nM
Compound: O=[N+]([O-])c1cn2c(n1)OC[C@H](Oc1ccc(OC(F)(F)F)cc1)C2 [DNDI-8219, (6 R)-2-Nitro-6-[4-(trifluoromethoxy)phenoxy]-6,7-dihydro-5 H-imidazo[2,1-b][1,3]oxazine]
